This is an account of results in ChEMBL document CHEMBL3351532, “In vitro antiplasmodial and cytotoxic activities of asymmetrical pyridinium derivatives” (Eur J Med Chem, 2014).

In general, IC50 refers to the point on the concentration scale where inhibition reaches its midpoint. Usually CC50 stands for the concentration that lowers cell viability or growth by half.

Data set [1] deals with Plasmodium falciparum. In words: Antiplasmodial activity against Plasmodium falciparum 3D7 infected in human erythrocytes assessed as parasite growth inhibition after 72 hrs by SYBR Green I dye based fluorescence assay. The note with it: 3D7, 72 h. Format: functional, organism-based. The method, boiled down: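 P. falciparum 3D7, sorbitol-synchronized, in O+ human erythrocytes at 5% hematocrit and 0.5% parasitemia. Medium: RPMI 1640 with 2% human serum, 0.5% Albumax II and 0.2% NaHCO3, at 37 °C in 5% CO2. Triplicate serial dilutions, 0.001% final DMSO, 80 nM chloroquine as positive control, 72 h. SYBR Green I lysis for 1 h in the dark (ex 485/em 530 nm). IC50 by nonlinear regression of counts against log concentration.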

Data set [2] in a line: Cytotoxicity against rat L6 cells after 72 hrs by alamar blue assay. Format: cell-based. In outline:
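Rat L6 skeletal myoblasts plated at 50,000 cells/well in RPMI 1640 with L-glutamine and 10% FBS, left to adhere 3 h, then exposed to serial dilutions for 72 h. Alamar Blue added for 2 h at 37 °C, fluorescence read at ex 536/em 588 nm. TC50 taken as the concentration halving fluorescence relative to inhibitor-free wells.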
(In general: The colour change of resazurin is a common sign of viable cells or microbes.)

The nature of data set [3]: Selectivity index, ratio of CC50 for rat L6 cells to IC50 for Plasmodium falciparum 3D7. Format: functional.

Turning to `CN(C)c1cc[n+](Cc2ccc(Cn3cnc4c(N)ncnc43)cc2)cc1`, in data set [1], the half-inhibitory concentration (IC50) is 14300 nM.
On to `Nc1ncnc2c1ncn2Cc1ccc(C[n+]2ccc(N3CCCC3)cc2)cc1`, for which the half-maximal inhibitory concentration (IC50) in data set [1] stood at 6430 nM.
Still for that read-out and setting: with `CN(C)c1cc[n+](Cc2ccc(-c3ccc(Cn4cnc5c(N)ncnc54)cc3)cc2)cc1` the figure was 4840 nM.
On the same count and under the same terms, the value for `Nc1ncnc2c1ncn2Cc1ccc(-c2ccc(C[n+]3ccc(N4CCCC4)cc3)cc2)cc1` was 191 nM; that for `CN(C)c1cc[n+](Cc2ccc(CCc3ccc(Cn4cnc5c(N)ncnc54)cc3)cc2)cc1` was 191 nM; that for `Nc1ncnc2c1ncn2Cc1ccc(CCc2ccc(C[n+]3ccc(N4CCCC4)cc3)cc2)cc1` was 93 nM.
Still for that read-out and setting: with `CN(C)c1cc[n+](Cc2ccc(CCCCc3ccc(Cn4cnc5c(N)ncnc54)cc3)cc2)cc1` the figure was 162 nM.
With `Nc1ncnc2c1ncn2Cc1ccc(CCCCc2ccc(C[n+]3ccc(N4CCCC4)cc3)cc2)cc1`, the half-maximal inhibitory concentration (IC50) in data set [1] stood at 460 nM.
As for `CN(C)c1cc[n+](Cc2ccc(Cn3cnc(N)c4ncnc3-4)cc2)cc1`, the half-maximal inhibitory concentration (IC50) in data set [1] was > 22700 nM.
Regarding `CN(C)c1cc[n+](Cc2ccc(-c3ccc(Cn4cnc(N)c5ncnc4-5)cc3)cc2)cc1`, the 50% inhibitory concentration (IC50) in data set [1] is 949 nM.
Same read-out and setting: with `Nc1ncn(Cc2ccc(CCc3ccc(C[n+]4ccc(N5CCCC5)cc4)cc3)cc2)c2ncnc1-2` the figure was 210 nM; with `CN(C)c1cc[n+](Cc2ccc(CCCCc3ccc(Cn4cnc(N)c5ncnc4-5)cc3)cc2)cc1`, 930 nM.
Still for that read-out and setting: with `Nc1ncn(Cc2ccc(CCCCc3ccc(C[n+]4ccc(N5CCCC5)cc4)cc3)cc2)c2ncnc1-2` the figure was 84 nM; with `CN(C)c1cc[n+](Cc2ccc(C[n+]3ccc(N4CCCC4)cc3)cc2)cc1`, 94 nM.
For `CN(C)c1cc[n+](Cc2ccc(-c3ccc(C[n+]4ccc(N5CCCC5)cc4)cc3)cc2)cc1.[Br-].[Br-]`, in data set [2], the midpoint of cytotoxicity, the CC50 at 72 h, lay at 5.1 µg/mL. In addition, in data set [3], the “Ratio CC50/IC50” value is listed as 3187.5. For the same compound, in data set [1], the half-inhibitory concentration (IC50) worked out at 3 nM.
The like results for `CN(C)c1cc[n+](Cc2ccc(CCc3ccc(C[n+]4ccc(N5CCCC5)cc4)cc3)cc2)cc1.[Br-].[Br-]` were, in that order, 0.123 µg/mL, 58.6 and 3 nM.
Regarding `CN(C)c1cc[n+](Cc2ccc(CCCCc3ccc(C[n+]4ccc(N5CCCC5)cc4)cc3)cc2)cc1.[Br-].[Br-]`, the CC50 at 72 h in data set [2] came out at 0.012 µg/mL. Further, in data set [3], the “Ratio CC50/IC50” value is reported as 8.6. In data set [1], the IC50 is 2 nM.
For `CN(c1ccc(Cl)cc1)c1cc[n+](Cc2ccc(C[n+]3ccc(N4CCCC4)cc3)cc2)cc1`, the IC50 in data set [1] worked out at 92 nM.
Still for that read-out and setting: the value for `CN(c1ccc(Cl)cc1)c1cc[n+](Cc2ccc(-c3ccc(C[n+]4ccc(N5CCCC5)cc4)cc3)cc2)cc1` was 38 nM.
For the compound `CN(c1ccc(Cl)cc1)c1cc[n+](Cc2ccc(CCc3ccc(C[n+]4ccc(N5CCCC5)cc4)cc3)cc2)cc1`, the concentration for half-maximal inhibition (IC50) in data set [1] is 31 nM.
Regarding `CN(c1ccc(Cl)cc1)c1cc[n+](Cc2ccc(CCCCc3ccc(C[n+]4ccc(N5CCCC5)cc4)cc3)cc2)cc1`, in data set [1], the IC50 is 37 nM.
The same measure, in the same setting: the value for `CN(C)c1cc[n+](Cc2ccc(C[n+]3ccc(N(C)c4ccc(Cl)cc4)cc3)cc2)cc1` was 66 nM.
As for `CN(C)c1cc[n+](Cc2ccc(-c3ccc(C[n+]4ccc(N(C)c5ccc(Cl)cc5)cc4)cc3)cc2)cc1.[Br-].[Br-]`, in data set [2], the CC50 at 72 h is 0.122 µg/mL. For the same compound, in data set [3], the “Ratio CC50/IC50” value turned out to be 24.4. For the same compound, the half-inhibitory concentration (IC50) in data set [1] amounted to 7 nM.
`CN(C)c1cc[n+](Cc2ccc(CCc3ccc(C[n+]4ccc(N(C)c5ccc(Cl)cc5)cc4)cc3)cc2)cc1.[Br-].[Br-]` yielded a CC50 at 72 h in data set [2] of 0.1 µg/mL. The “Ratio CC50/IC50” value in data set [3] is recorded as 28.6. Besides, the concentration for half-maximal inhibition (IC50) in data set [1] amounted to 5 nM.
As for `CN(C)c1cc[n+](Cc2ccc(CCCCc3ccc(C[n+]4ccc(N(C)c5ccc(Cl)cc5)cc4)cc3)cc2)cc1`, the IC50 in data set [1] is 45 nM.
With `CN(C)c1cc[n+](Cc2ccc(Cn3cnc4c(SCc5ccccc5)ncnc43)cc2)cc1`, in data set [1], the IC50 stood at 122 nM.
The same measure, in the same setting: with `c1ccc(CSc2ncnc3c2ncn3Cc2ccc(C[n+]3ccc(N4CCCC4)cc3)cc2)cc1` the figure was 411 nM.
Same read-out and setting: the value for `CN(C)c1cc[n+](Cc2ccc(-c3ccc(Cn4cnc5c(SCc6ccccc6)ncnc54)cc3)cc2)cc1` was 3220 nM; that for `c1ccc(CSc2ncnc3c2ncn3Cc2ccc(-c3ccc(C[n+]4ccc(N5CCCC5)cc4)cc3)cc2)cc1` was 119 nM.
On the same count and under the same terms, the value for `CN(C)c1cc[n+](Cc2ccc(CCc3ccc(Cn4cnc5c(SCc6ccccc6)ncnc54)cc3)cc2)cc1` was 92 nM; that for `c1ccc(CSc2ncnc3c2ncn3Cc2ccc(CCc3ccc(C[n+]4ccc(N5CCCC5)cc4)cc3)cc2)cc1` was 149 nM.
For the compound `CN(C)c1cc[n+](Cc2ccc(CCCCc3ccc(Cn4cnc5c(SCc6ccccc6)ncnc54)cc3)cc2)cc1`, the 50% inhibitory concentration (IC50) in data set [1] worked out at 500 nM.
Turning to `c1ccc(CSc2ncnc3c2ncn3Cc2ccc(CCCCc3ccc(C[n+]4ccc(N5CCCC5)cc4)cc3)cc2)cc1`, in data set [1], the concentration for half-maximal inhibition (IC50) amounted to 54 nM.
